Experimental data reported in ChEMBL document CHEMBL1147809, “Tumor-cell-targeted methionine-enkephalin analogues containing unnatural amino acids: design, synthesis, and in vitro antitumor activity” (2006).
*1 amine or outer side, *2 acyl side, *3 side chain or, on linkers, in order; H or OH if unused. Where a SMILES comes first, the peptide text is derived from it. [ ]: non-standard residue; d: D form. X1 = O=C(C(N[*:1])C1C2CC3CC(C2)CC1C3)[*:2]; X2 = O=C(C1(N[*:1])C2CC3CC(C2)CC1C3)[*:2]

Assays:
Type in all cases: functional
Caco-2 [1] = assay: Antiproliferative activity against human Caco-2 cell line at 1000 uM relative to control
Outline: (§1)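 Cells from ATCC grown as monolayers in DMEM with 10% FBS, 2 mM glutamine, penicillin/streptomycin, 37 °C, 5% CO2. Seeded at 2 × 10^4 cells/mL, and after 24 h the medium was replaced with fresh medium containing compound (water/10% DMSO stock, PBS working dilutions 10^-3 to 10^-6 M). Exposure was 72 h, then MTT read-out. Growth % = (A_peptide − A_blank)/(A_control − A_blank) × 100, with inhibition taken relative to untreated cells. Values are means of three experiments run in triplicate.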

HEp-2 [2] = assay: Antiproliferative activity against human HEp2 cell line at 10 uM relative to control; outline: as §1
HT-29 [3] = assay: Antiproliferative activity against human HT29 cell line at 1000 uM relative to control; outline: as §1
Caco-2 [4] = assay: Antiproliferative activity against human Caco-2 cell line at 1 uM relative to control; outline: as §1
SW-620 [5] = assay: Antiproliferative activity against human SW620 cell line at 100 uM relative to control; outline: as §1
HBL [6] = assay: Antiproliferative activity against human HBL cell line at 100 uM relative to control; outline: as §1
HT-29 [7] = assay: Antiproliferative activity against human HT29 cell line at 1 uM relative to control; outline: as §1
HeLa [8] = assay: Antiproliferative activity against human HeLa cell line at 10 uM relative to control; outline: as §1
HBL [9] = assay: Antiproliferative activity against human HBL cell line at 1000 uM relative to control; outline: as §1
HEp-2 [10] = assay: Antiproliferative activity against human HEp2 cell line at 100 uM relative to control; outline: as §1
MCF7 [11] = assay: Antiproliferative activity against human MCF7 cell line at 10 uM relative to control
Outline: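 MTT assay on monolayer cells grown in DMEM with 10% FBS, 2 mM glutamine, penicillin and streptomycin, at 37 °C in 5% CO2. Cells were plated at 2 × 10^4 cells/mL on day 0. After 24 h the medium was replaced with fresh medium containing compound (working dilutions in PBS from 10% DMSO/water stock), then incubated 72 h. Percent growth inhibition was calculated against untreated cells after blank subtraction. Values are means of three experiments run in triplicate.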

HBL [12] = assay: Antiproliferative activity against human HBL cell line at 10 uM relative to control; outline: as §1
HT-29 [13] = assay: Antiproliferative activity against human HT29 cell line at 100 uM relative to control; outline: as §1
HBL [14] = assay: Antiproliferative activity against human HBL cell line at 1 uM relative to control; outline: as §1
SW-620 [15] = assay: Antiproliferative activity against human SW620 cell line at 10 uM relative to control; outline: as §1
HeLa [16] = assay: Antiproliferative activity against human HeLa cell line at 1000 uM relative to control; outline: as §1
Caco-2 [17] = assay: Antiproliferative activity against human Caco-2 cell line at 10 uM relative to control; outline: as §1
MCF7 [18] = assay: Antiproliferative activity against human MCF7 cell line at 1000 uM relative to control; outline: as §1
Caco-2 [19] = assay: Antiproliferative activity against human Caco-2 cell line at 100 uM relative to control; outline: as §1
HEp-2 [20] = assay: Antiproliferative activity against human HEp2 cell line at 1000 uM relative to control; outline: as §1
HT-29 [21] = assay: Antiproliferative activity against human HT29 cell line at 10 uM relative to control; outline: as §1
SW-620 [22] = assay: Antiproliferative activity against human SW620 cell line at 1000 uM relative to control; outline: as §1
SW-620 [23] = assay: Antiproliferative activity against human SW620 cell line at 1 uM relative to control; outline: as §1
HEp-2 [24] = assay: Antiproliferative activity against human HEp2 cell line at 1 uM relative to control; outline: as §1
HeLa [25] = assay: Antiproliferative activity against human HeLa cell line at 100 uM relative to control; outline: as §1
HeLa [26] = assay: Antiproliferative activity against human HeLa cell line at 1 uM relative to control; outline: as §1
MCF7 [27] = assay: Antiproliferative activity against human MCF7 cell line at 100 uM relative to control; outline: as §1
MCF7 [28] = assay: Antiproliferative activity against human MCF7 cell line at 1 uM relative to control; outline: as §1

| SMILES | inhibition at 1000 µM (Caco-2 [1]) | inhibition at 10 µM (HEp-2 [2]) | inhibition at 1000 µM (HT-29 [3]) | inhibition at 1 µM (Caco-2 [4]) | inhibition at 100 µM (SW-620 [5]) | inhibition at 1 µM (HT-29 [7]) | inhibition at 10 µM (HeLa [8]) | inhibition at 1000 µM (HBL [9]) | inhibition at 100 µM (HEp-2 [10]) | inhibition at 10 µM (HBL [12]) | inhibition at 100 µM (HT-29 [13]) | inhibition at 10 µM (SW-620 [15]) | inhibition at 1000 µM (HeLa [16]) | inhibition at 10 µM (Caco-2 [17]) | inhibition at 1000 µM (MCF7 [18]) | inhibition at 100 µM (Caco-2 [19]) | inhibition at 1000 µM (HEp-2 [20]) | inhibition at 10 µM (HT-29 [21]) | inhibition at 1000 µM (SW-620 [22]) | inhibition at 1 µM (SW-620 [23]) | further results |
| --- | --- | --- | --- | --- | --- | --- | --- | --- | --- | --- | --- | --- | --- | --- | --- | --- | --- | --- | --- | --- | --- |
| N[C@@H](Cc1ccc(O)cc1)C(=O)NC1(C(=O)O)C2CC3CC(C2)CC1C3 (stereo partly drawn) | 26.4% | 19.7% | 26.5% | 3.5% | 28.1% | 9.8% | 10% | 14% | 24.9% | 14% | 5.4% | 16.5% | 36.1% | 22.7% | 7.5% | 18.9% | 30.4% | 1.6% | 58.2% | 12.9% | inhibition at 100 µM (HBL [6]): 7.5%; inhibition at 10 µM (MCF7 [11]): 2.4%; inhibition at 1 µM (HBL [14]): 6.5%; inhibition at 1 µM (HEp-2 [24]): 14.2%; inhibition at 100 µM (HeLa [25]): 8.2% |
| N[C@@H](Cc1ccc(O)cc1)C(=O)N[C@@H](C(=O)NCC(=O)O)C1C2CC3CC(C2)CC1C3 (stereo partly drawn) | 8.6% | 4.9% | 22.4% | 8.1% | 13.5% | 7.6% | 11.7% | 19.4% | 12.6% | 1.2% | 12.4% | 13.5% | 28.2% | 6.9% | 15.6% | 8.1% | 26.4% | 3.8% | 25.3% | 17% | inhibition at 100 µM (HBL [6]): 3.3%; inhibition at 1 µM (HeLa [26]): 11%; inhibition at 1 µM (HEp-2 [24]): 4.6%; inhibition at 100 µM (HeLa [25]): 11.6% |
| N[C@@H](Cc1ccc(O)cc1)C(=O)N[C@H](C(=O)O)C1C2CC3CC(C2)CC1C3 (stereo partly drawn) | 14.5% | 6.4% | 20.8% | 3.7% | 11.8% | 4.9% | 6.1% | 7.3% | 8.2% | 3.9% | 3.4% | 21.9% | 14.8% | 16.5% | 17.8% | 8.4% | 21.2% | 8.9% | 17.9% | 10.5% | inhibition at 100 µM (MCF7 [27]): 1.2%; inhibition at 10 µM (MCF7 [11]): 1.1%; inhibition at 1 µM (HeLa [26]): 7.5%; inhibition at 1 µM (HEp-2 [24]): 6.2%; inhibition at 100 µM (HeLa [25]): 3.1% |
| N[C@@H](Cc1ccc(O)cc1)C(=O)N[C@H](C(=O)NCC(=O)O)C1C2CC3CC(C2)CC1C3 (stereo partly drawn) | 6.2% | 2% | 15.7% | 2.2% | 14.4% | 5.4% | 7.3% | 17.9% | 18.8% | 2.9% | 9.5% | 20.4% | 28.2% | 4.2% | 21.2% | 6.4% | 26.7% | 7.4% | 23.4% | 13.6% | inhibition at 100 µM (HBL [6]): 5.9%; inhibition at 1 µM (HBL [14]): 1.6%; inhibition at 1 µM (HeLa [26]): 9.8%; inhibition at 1 µM (HEp-2 [24]): 2.7%; inhibition at 100 µM (HeLa [25]): 9.9% |
| CSCC[C@H](NC(=O)[C@H](Cc1ccccc1)NC(=O)CNC(=O)CNC(=O)[C@@H](N)Cc1ccc(O)cc1)C(=O)NC1(C(=O)O)C2CC3CC(C2)CC1C3 (stereo partly drawn) (H-YGGFM[X2]-OH) | 47% | 3.9% | 9.2% | – | – | – | – | 34.4% | – | 70.7% | – | – | 9.3% | 11.1% | 25.9% | – | 45% | – | – | – | inhibition at 100 µM (MCF7 [27]): 6.9%; inhibition at 1 µM (MCF7 [28]): 2.2%; inhibition at 10 µM (MCF7 [11]): 7.1%; inhibition at 1 µM (HBL [14]): 4.1% |
| CSCC[C@H](NC(=O)[C@H](Cc1ccccc1)NC(=O)CNC(=O)C(NC(=O)[C@@H](N)Cc1ccc(O)cc1)C1C2CC3CC(C2)CC1C3)C(=O)O (stereo partly drawn) (H-Y[X1]GFM-OH) | 8.1% | 25.8% | 14.5% | 17.7% | 14.6% | 16.2% | 9.5% | 23.2% | 34.7% | 4.5% | 5.1% | 13.1% | 24.1% | 10.9% | 29.9% | 12.1% | 44.5% | 6.6% | 38.4% | 26.4% | inhibition at 100 µM (MCF7 [27]): 9.6%; inhibition at 100 µM (HBL [6]): 11.4%; inhibition at 1 µM (HBL [14]): 2.4%; inhibition at 1 µM (HeLa [26]): 8.5%; inhibition at 1 µM (HEp-2 [24]): 13.7%; inhibition at 100 µM (HeLa [25]): 15.4% |
| CSCC[C@H](NC(=O)[C@H](Cc1ccccc1)NC(=O)CNC(=O)C1(NC(=O)[C@@H](N)Cc2ccc(O)cc2)C2CC3CC(C2)CC1C3)C(=O)O (stereo partly drawn) (H-Y[X2]GFM-OH) | 10.6% | 10.1% | 23.7% | 3% | 24.7% | 3.3% | 10.2% | 18.3% | 16.8% | 1.4% | 7.9% | 15.5% | 28% | 8.4% | 22.8% | 18.5% | 36.1% | 11% | 29% | 12.2% | inhibition at 100 µM (HBL [6]): 2.4%; inhibition at 1 µM (HBL [14]): 0.8%; inhibition at 1 µM (HeLa [26]): 4.9%; inhibition at 1 µM (HEp-2 [24]): 1%; inhibition at 100 µM (HeLa [25]): 13.3% |
